This passage reports Fall, SP and Activity results from ChEMBL document CHEMBL1121617, “Antihypertensive ureidopiperidines” (1980).

The source made the active and inactive calls. The calls are words filed in the database; no cut-off is given here. Some results are limits rather than exact numbers.

In assay [1] the test system is Rattus norvegicus. Briefly: The percent fall in systolic blood pressure at 1.5 / 4 hr after peroral administration of 50 mg/kg in DOCA/saline hypertensive rats at 24 hr; Non significant. The assay is classed as functional, organism-based. On the set-up: dose 50 mg/kg. Conditions: Artery, at 50 mg/kg.
Assay [2] deals with Rattus norvegicus. Briefly: The percent fall in systolic blood pressure at 1.5 / 4 hr after peroral administration of 50 mg/kg in DOCA/saline hypertensive rats at 6 hr. The assay is classed as functional, Artery. Conditions: route oral.
The subject of assay [3] is Rattus norvegicus. Briefly: Starting systolic blood pressure at dose of 50 mg/kg in rat. The assay is classed as functional, Artery. An outline of the steps: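 Mean systolic blood pressure before dosing for each group of four DOCA/saline hypertensive rats given 50 mg/kg orally. It indicates how far hypertension was established.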
The subject of assay [4] is Rattus norvegicus. Briefly: The percent fall in systolic blood pressure at 1.5 / 4 h after peroral administration of 50 mg/kg in DOCA/saline hypertensive rats at 2 hr. The format is functional, Artery. The following applies: route oral.
Assay [5] relates to Rattus norvegicus. Briefly: The percent fall in systolic blood pressure at 1.5 / 4 hr after peroral administration of 40 mg/kg in conscious renal hypertensive rats (RHR). The format is functional, Artery. Conditions: route oral. An outline of the steps: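 Conscious renal hypertensive rats, four per group, dosed orally. Starting systolic pressures were 160–200 mmHg. Percentage fall in systolic pressure was taken at 1.5 and/or 4 h after dosing. Falls under 10% were scored as ±.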

Assay [6] deals with Rattus norvegicus. Briefly: Percent fall in systolic blood pressure at 1.5 / 4 hr after peroral administration of 50 mg/kg in DOCA/saline hypertensive rats at 6 h; Non significant. The assay is classed as functional, organism-based. On the set-up: dose 50 mg/kg. Conditions: Artery, at 50 mg/kg.
Assay [7] relates to Rattus norvegicus. Briefly: The percent fall in systolic blood pressure after peroral administration of 50 mg/kg in DOCA/saline hypertensive rats at 24 hr. The following applies: route oral.
In assay [8] the test system is Rattus norvegicus. Briefly: Starting systolic blood pressure at dose of 25 mg/kg. The assay is classed as functional, Artery. Summed up: (§1)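 DOCA/saline hypertensive rats, four per group, dosed orally at 50, 25 or 10 mg/kg. Mean starting systolic pressure was recorded for each group. Systolic pressure was then read 2, 6 and 24 h after dosing and reported as percentage fall from the starting value.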

For assay [9], the system named is Rattus norvegicus. Briefly: Starting systolic blood pressure at dose of 10 mg/kg. The assay is classed as functional, Artery. Summed up: as §1
For assay [10], the system named is Rattus norvegicus. Briefly: The percent fall in systolic blood pressure at 1.5 / 4 hr after peroral administration of 10 mg/kg in DOCA/saline hypertensive rats at 6 hr. Conditions: route oral. The assay is classed as functional, Artery. An outline of the steps: as §1
For assay [11], the system named is Rattus norvegicus. Briefly: The percent fall in systolic blood pressure at 1.5 / 4 hr after peroral administration of 10 mg/kg in DOCA/saline hypertensive rats at 24 hr; Non significant, p>0.05. The format is functional, organism-based. On the set-up: dose 10 mg/kg. The following applies: Artery, at 10 mg/kg. Summed up: as §1
The subject of assay [12] is Rattus norvegicus. Briefly: The percent fall in systolic blood pressure at 1.5 / 4 hr after peroral administration of 25 mg/kg in DOCA/saline hypertensive rats at 6 hr. The assay is classed as functional, Artery. The following applies: route oral. An outline of the steps:
as §1

The subject of assay [13] is Rattus norvegicus. Briefly: The percent fall in systolic blood pressure at 1.5 / 4 hr after peroral administration of 25 mg/kg in DOCA/saline hypertensive rats at 24 hr; Non significant, p>0.05. On the set-up: dose 25 mg/kg. Conditions: Artery, at 25 mg/kg. The format is functional, organism-based.
In assay [14] the test system is Rattus norvegicus. Briefly: The percent fall in systolic blood pressure at 1.5 / 4 hr after peroral administration of 10 mg/kg in DOCA/saline hypertensive rats at 2 hr. The format is functional, Artery. Conditions: route oral. Summed up: as §1
For assay [15], the system named is Rattus norvegicus. Briefly: The percent fall in systolic blood pressure at 1.5 / 4 hr after peroral administration of 25 mg/kg in DOCA/saline hypertensive rats at 2 hr. The format is functional, Artery. Conditions: route oral. Summed up: as §1
The subject of assay [16] is Rattus norvegicus. Briefly: The percent fall in systolic blood pressure at 1.5 / 4 hr after peroral administration of 50 mg/kg in DOCA/saline hypertensive rats at 24 hr. The assay is classed as functional, Artery. The following applies: route oral. Summed up:
as §1

The test system of assay [17] is Rattus norvegicus. Briefly: The percent fall in systolic blood pressure at 1.5 / 4 hr after peroral administration of 10 mg/kg in DOCA/saline hypertensive rats at 6 h; Non significant, p>0.05. The format is functional, organism-based. On the set-up: dose 10 mg/kg. The following applies: Artery, at 10 mg/kg. An outline of the steps: as §1
For assay [18], the system named is Rattus norvegicus. Briefly: The percent fall in systolic blood pressure at 1.5 / 4 hr after peroral administration of 25 mg/kg in DOCA/saline hypertensive rats at 24 hr. The assay is classed as functional, Artery. The following applies: route oral. Summed up: as §1
The test system of assay [19] is Rattus norvegicus. Briefly: The percent fall in systolic blood pressure at 1.5 / 4 hr after peroral administration of 10 mg/kg in DOCA/saline hypertensive rats at 24 hr; Non significant. The assay is classed as functional, organism-based. On the set-up: dose 10 mg/kg. Conditions: Artery, at 10 mg/kg.
Assay [20] deals with Rattus norvegicus. Briefly: The percent fall in systolic blood pressure at 1.5 / 4 hr after peroral administration of 50 mg/kg in DOCA/saline hypertensive rats at 2 hr; Non significant. Conditions: Artery, at 50 mg/kg. On the set-up: dose 50 mg/kg. The format is functional, organism-based.

For `O=C(CCCN1CCC(NC(=S)NC(=O)c2ccccc2)CC1)c1ccccc1`, the figures for the Fall result in [1], in [2] and in assay [4] were “Not significant”, 32% and 36%, respectively. In assay [3], the SP is given as 186 mmHg.
The matching figures for `O=C(Nc1ccccc1C(F)(F)F)NC1CCN(CCCC(=O)c2ccccc2)CC1`: “Not significant”, 20%, 20% and 208 mmHg.
Turning to `Cc1cccc(NC(=O)NC2CCN(CCCC(=O)c3ccccc3)CC2)c1`, the Activity in assay [5] came to 21.
Regarding `COc1ccccc1OCC(O)CN1CCC(NC(=O)Nc2ccccc2)CC1` (stereo not drawn), the Fall result is “Not significant” in assay [6], -27% in assay [7] and 27% in assay [4]. This compound displayed an SP in assay [3] of 212 mmHg.
In turn, `Cc1cccc(NC(=O)NC2CCN(CCc3c[nH]c4ccccc34)CC2)c1` yielded an Activity in assay [5] of 14.
In assay [5], `COc1ccc(NC(=O)NC2CCN(CCc3c[nH]c4ccccc34)CC2)cc1` returned an Activity of 27.
`S=C(Nc1ccccc1)NC1CCN(CCc2c[nH]c3ccccc23)CC1`: in [5], the Activity is listed as 21.
`O=C(NC(=O)C1CCCCC1)NC1CCN(CCc2c[nH]c3ccccc23)CC1`: the Fall entry in [1] was “Not significant”; in [2], 52%; in assay [10], 27%; in assay [11], “Non significant, p>0.05”; in [12] it was 54%; in assay [13], “Not significant”. Further, the Fall is reported as 30% in assay [14], 54% in assay [15] and 48% in assay [4]. Besides, the results for the SP in [8], in assay [9] and in [3] were 181 mmHg, 170 mmHg and 173 mmHg, respectively.
For `O=C(NC(=O)c1ccccc1)NC1CCN(CCCC(=O)c2ccc(F)cc2)CC1`, the Fall entry is “Not significant” in assay [1], 31% in assay [2] and 43% in assay [4]. The SP in assay [3] amounted to 184 mmHg.
With `O=C(NC(=O)c1cccs1)NC1CCN(CCc2c[nH]c3ccccc23)CC1`, the SP in assay [8] is reported as 171 mmHg; in assay [9], 169 mmHg; in [3], 193 mmHg. Moreover, the Fall in [16] was 38%; in [2] it was 38%; in [10], 46%; in [11] it was “Not significant”; in assay [12] it was 46%; in assay [13], “Not significant”. In addition, the results for the Fall in assay [14], in [15] and in [4] were 50%, 43% and 47%, respectively.
Turning to `O=C(NC(=O)c1ccccc1)NC1CCN(CCCC(=O)c2ccccc2)CC1`, the Fall entry in [1] is “Not significant”; in [6], “Not significant”; in assay [11], “Not significant”; in assay [12], 26%; in assay [13], “Not significant”; in assay [14] it was 22%. For the same compound, the Fall entry was “Not significant” in [17], 28% in assay [15] and 21% in [4]. Also, the SP in [8] worked out at 178 mmHg; in [9], 173 mmHg; in [3] it was 169 mmHg.
Take `O=C(NC(=O)c1ccccc1)NC1CCN(CCc2c[nH]c3ccccc23)CC1`: the values for the SP in assay [8], in assay [9] and in assay [3] were 171 mmHg, 178 mmHg and 179 mmHg, respectively. This compound also gave an Activity in assay [5] of 48. Moreover, the Fall in assay [16] was 38%; in assay [2], 49%; in [11], “Not significant”; in assay [12] it was 48%; in assay [14], 36%; in assay [18], 21%. Also, the Fall result in assay [17] was “Not significant”; in assay [15], 51%; in assay [4], 49%.
In the case of `COc1ccc(NC(=O)NC2CCN(CCCC(=O)c3ccccc3)CC2)cc1`, the Activity in assay [5] was <10.
In the case of `O=C(Nc1ccccc1)NC1CCN(CCCC(=O)c2ccccc2)CC1`, the Fall entry in assay [1] is “Not significant”; in assay [2], 24%; in [4] it was 31%. In assay [5], this compound came in with an Activity of 39. In assay [3], this compound returned an SP of 205 mmHg.
In the case of `O=C(Nc1ccc(Cl)cc1)NC1CCN(CCc2c[nH]c3ccccc23)CC1`, in [5], the Activity stood at 21.
On to `O=C(Nc1ccc(Cl)c(Cl)c1)NC1CCN(CCCC(=O)c2ccccc2)CC1`, for which the Fall turned out to be 35% in assay [2], 18% in assay [7] and 35% in assay [4]. In addition, in [3], the SP stood at 169 mmHg.
Regarding `O=C(Nc1ccc(Cl)cc1)NC1CCN(CCCC(=O)c2ccccc2)CC1`, the Fall result in [1] is “Not significant”; in assay [2], 25%; in assay [4], 30%. Moreover, in assay [3], the SP is on record as 200 mmHg.
On to `CN(C(=O)Nc1ccccc1)C1CCN(CCc2c[nH]c3ccccc23)CC1`, for which the SP was determined as 180 mmHg in assay [8], 168 mmHg in [9] and 174 mmHg in assay [3]. The Fall in assay [16] is listed as 26%; in assay [2] (50 mg/kg), 52%; in assay [12], 38%; in [18], 20%; in [15], 44%; in assay [4] (50 mg/kg), 54%.
`O=C(NC1CCN(CCc2c[nH]c3ccccc23)CC1)c1ccccc1` [INDORAMIN]: the values for the SP in assay [8], in [9] and in [3] were 178 mmHg, 197 mmHg and 198 mmHg, respectively. Further, the Fall result in assay [19] and in assay [13] was “inactive” each time. Moreover, in assay [5], the Activity is reported as 38. The Fall in [16] was found to be 38%; in assay [2] it was 45%; in [10], 31%; in assay [12] it was 29%; in assay [14], 33%; in [15] it was 25%. The Fall in [4] is on record as 41%.
Turning to `NC(=O)NC1CCN(CCc2c[nH]c3ccccc23)CC1`, the Activity in assay [5] is reported as 28.
As for `O=C(Nc1ccccc1C(F)(F)F)NC1CCN(CCc2c[nH]c3ccccc23)CC1`, the Activity in [5] was <10.
As for `Cc1cccc(C)c1NC(=O)NC1CCN(CCCC(=O)c2ccccc2)CC1`, the Activity in assay [5] is on record as <10.
`CCCCNC(=O)NC1CCN(CCc2c[nH]c3ccccc23)CC1`: the Fall entry was “Not significant” in assay [1], 29% in [2] and “Not significant” in assay [20]. Besides, the SP in [3] is listed as 172 mmHg.
As to `Cn1cc(CCN2CCC(NC(=O)NC(=O)c3ccccc3)CC2)c2ccccc21`, the figures for the Fall entry in assay [1], in assay [2] and in assay [4] were “Not significant”, 28% and 26%, respectively. The compound also returned an SP in [3] of 172 mmHg.
Turning to `N=C(NC(=O)c1ccccc1)NC1CCN(CCCC(=O)c2ccccc2)CC1`, the Fall entry in [1], in [6] and in assay [20] was “Not significant” in each case. This compound showed an SP in assay [3] of 188 mmHg.
In the case of `O=C(Nc1ccc(Cl)c(Cl)c1)NC1CCN(CCc2c[nH]c3ccccc23)CC1`, the Activity in assay [5] is listed as 15.
In the case of `O=C(Nc1ccccc1)NC1CCN(CCc2c[nH]c3ccccc23)CC1`, the Activity in assay [5] is given as 29.
